Measured values reported in ChEMBL document CHEMBL1125740, “Heterocyclic quinones. 17. A new in vivo active antineoplastic drug: 6,7-bis(1-aziridinyl)-4-[[3-(N,N-dimethylamino)propyl]amino]-5,8- quinazolinedione” (J Med Chem, 1991).
“And” between values parts separate entries of the source, which are not always exact repeats. Identical values can stand only once.

How the values were obtained:
[1] = tested on: B16; experiment: Compound was evaluated in vivo for antitumor activity against B16 melanoma 1 after injecting the compound intravenously for total dose.; assay type: functional, Mus musculus
[2] = tested on: L1210; experiment: Compound was evaluated in vivo for antitumor activity after intraperitoneal administration against L1210(935) for mortality range at an optimal dose of 1 mg/kg/injection at 1 day schedule.; assay type: functional, Mus musculus
In short: (§1)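 L1210 leukemia, maintained in DBA/2 mice, was given ip as 10⁵ cells on day 0 to F1 hybrid or strain-of-origin mice over 18 g, in groups of 8. Dosing was ip from day 1, and mortality was checked daily. Median day of death counts dying mice only. %ILS = 100×(treated − control median day of death)/control median. Tumor-free survivors were counted on day 60. Weight change is g/mouse at nadir.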

[3] = tested on: P388; experiment: Compound was evaluated in vivo for antitumor activity after intraperitoneal administration against P388 (1313) for median day of death at an optimal dose of 0.4 mg/kg/injection; assay type: functional, Mus musculus
[4] = tested on: P388; experiment: Compound was evaluated in vivo for antitumor activity after intraperitoneal administration against P388/L-PAM(14) for total dose at an optimal dose of 0.2 mg/kg/injection at 1,2,3,4 day schedule.; assay type: functional, Mus musculus
[5] = tested on: P388; experiment: Compound was evaluated in vivo for antitumor activity after intraperitoneal administration against P388/L-PAM(14) for median day of death at an optimal dose of 0.125 mg/kg/injection at 1,4,7,11 day schedule.; assay type: functional, Mus musculus
[6] = tested on: L1210; experiment: Compound was evaluated in vivo for antitumor activity after intraperitoneal administration against L1210(935) for mortality range at an optimal dose of 0.5 mg/kg/injection at 1,4,7,11day schedule.; assay type: functional, Mus musculus; in short: as §1
[7] = tested on: L1210; experiment: Compound was evaluated in vivo for antitumor activity after intraperitoneal administration against L1210(935)for % increase in life span at an optimal dose of 1 mg/kg/injection at 1 day schedule.; assay type: functional; details: Mus musculus, L1210, ip, 24 h; in short: as §1
[8] = tested on: L1210; experiment: Compound was evaluated in vivo for antitumor activity after intraperitoneal administration against L1210(935) for mortality range at an optimal dose of 0.5 mg/kg/injection at 1 day schedule.; assay type: functional, Mus musculus; in short: as §1
[9] = tested on: P388; experiment: Compound was evaluated in vivo for antitumor activity after intraperitoneal administration against P388/L-PAM(12) for % increase in life span at an optimal dose of 0.75 mg/kg/injection; assay type: functional; details: Mus musculus, P388, ip
[10] = tested on: P388; experiment: Compound was evaluated in vivo for antitumor activity after intraperitoneal administration against P388 (1313) for mortality range at an optimal dose of 0.2 mg/kg/injection; assay type: functional, Mus musculus
[11] = tested on: P388; experiment: Compound was evaluated in vivo for antitumor activity after intraperitoneal administration against P388 (1313) for tumor free survivors at an optimal dose of 1 mg/kg/injection on day 60; assay type: functional, Mus musculus
[12] = tested on: P388; experiment: Compound was evaluated in vivo for antitumor activity after intraperitoneal administration against P388/L-PAM(14) for tumor free survivors at an optimal dose of 0.5 mg/kg/injection at 1,4,7,11 day schedule on day 60; assay type: functional, Mus musculus
[13] = tested on: P388; experiment: Compound was evaluated in vivo for antitumor activity after intraperitoneal administration against P388/L-PAM(14) for % increase in life span at an optimal dose of 0.5 mg/kg/injection at 1,4,7,11 day schedule.; assay type: functional; details: Mus musculus, P388, ip
[14] = tested on: P388; experiment: Compound was evaluated in vivo for antitumor activity after intraperitoneal administration against P388 (1313) for % increase in life span at an optimal dose of 0.25 mg/kg/injection; assay type: functional; details: Mus musculus, P388, ip
[15] = tested on: P388; experiment: Compound was evaluated in vivo for antitumor activity after intraperitoneal administration against P388/L-PAM(14) for total dose at an optimal dose of 1 mg/kg/injection; assay type: functional, Mus musculus
[16] = Compound was evaluated in vivo for antitumor activity against Glasgow osteogenic sarcoma after injecting the compound intravenously for total dose.; assay type: functional, Mus musculus
In short: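 Glasgow osteogenic sarcoma in C57Bl/6-derived hosts: 30-60 mg fragments implanted sc by trocar on day 0. Drug given iv on days 3, 6 and 9, 7 mice per group. Tumors measured by caliper. Median tumor burden recorded on day 10. Body weight change per mouse recorded at nadir. Toxicity-related deaths counted.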

[17] = tested on: L1210; experiment: Compound was evaluated in vivo for antitumor activity after intraperitoneal administration against L1210(935) for median day of death at an optimal dose of 0.25 mg/kg/injection at 1,4,7,11day schedule.; assay type: functional, Mus musculus; in short: as §1
[18] = tested on: P388; experiment: Compound was evaluated in vivo for antitumor activity after intraperitoneal administration against P388/L-PAM(14) for change in body weight at an optimal dose of 0.125 mg/kg/injection at 1,4,7,11 day schedule.; assay type: functional, Mus musculus
[19] = tested on: L1210; experiment: Compound was evaluated in vivo for antitumor activity after intraperitoneal administration against L1210(935) for total dose at an optimal dose of 0.125 mg/kg/injection at 1,4,7,11day schedule.; assay type: functional, Mus musculus; in short: as §1
[20] = tested on: P388; experiment: Compound was evaluated in vivo for antitumor activity after intraperitoneal administration against P388/L-PAM(14) for change in body weight at an optimal dose of 0.5 mg/kg/injection at one day schedule.; assay type: functional, Mus musculus
[21] = tested on: P388; experiment: Compound was evaluated in vivo for antitumor activity after intraperitoneal administration against P388 (1313) for mortality range at an optimal dose of 0.4 mg/kg/injection; assay type: functional, Mus musculus
[22] = tested on: P388; experiment: Compound was evaluated in vivo for antitumor activity after intraperitoneal administration against P388/L-PAM(14) for mortality range at an optimal dose of 0.1 mg/kg/injection at 1,2,3,4 day schedule.; assay type: functional, Mus musculus
[23] = tested on: B16; experiment: Compound was evaluated in vivo for antitumor activity against B16 melanoma after injecting the compound intravenously for toxicity related death.; assay type: functional, Mus musculus
In short: (§2)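 30-60 mg tumor fragments implanted sc by trocar on day 0 into C57Bl/6-derived hosts (B16) or C3H/He-derived hosts (16/C). Drug given iv on days 6, 9 and 13 (B16) or 6, 9 and 12 (16/C), 10 mice per group. Tumors measured by caliper. T/C % taken from median tumor burden of treated vs control groups on day 15 (B16) or day 14 (16/C). Body weight change per mouse recorded at nadir.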

[24] = Compound was evaluated in vivo for antitumor activity against mammary adenocarcinoma 16/C after injecting the compound intravenously for toxicity related death.; assay type: functional, Mus musculus; in short: as §2
[25] = tested on: L1210; experiment: Compound was evaluated in vivo for antitumor activity after intraperitoneal administration against L1210(935) for total dose at an optimal dose of 1 mg/kg/injection at 1 day schedule.; assay type: functional, Mus musculus; in short: as §1
[26] = Compound was evaluated in vivo for antitumor activity against Lewis Lung cercinoma after injecting the compound intravenously for change in body weight.; assay type: functional, Mus musculus
In short: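 Lewis lung carcinoma: 10^6 cells implanted im into C57Bl/6-derived hosts. Drug given iv on days 5, 9 and 13, 10 mice per group. Median tumor burden and weight nadir recorded. Survivors were killed on day 19, and their lungs were fixed in Fekete solution so that macroscopic metastases could be counted.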

[27] = tested on: L1210; experiment: Compound was evaluated in vivo for antitumor activity after intraperitoneal administration against L1210(935)for change in body weight at an optimal dose of 0.5 mg/kg/injection at 1 day schedule.; assay type: functional, Mus musculus; in short: as §1
[28] = tested on: L1210; experiment: Compound was evaluated in vivo for antitumor activity after intraperitoneal administration against L1210(935) for total dose at an optimal dose of 0.25 mg/kg/injection at 1,4,7,11day schedule.; assay type: functional, Mus musculus; in short: as §1
[29] = tested on: L1210; experiment: Compound was evaluated in vivo for antitumor activity after intraperitoneal administration against L1210(935) for median day of death at an optimal dose of 1 mg/kg/injection at 1 day schedule.; assay type: functional, Mus musculus; in short: as §1

## CN(C)CCCNc1ncnc2c1C(=O)C(N1CC1)=C(N1CC1)C2=O
[1]
  Total dose: 1.8 mg/kg
[2]
  Mortality: 16 days
[3]
  Median day of death: 23
[4]
  Total dose: 0.8 mg/kg
[5]
  Median day of death: 15.5
[6]
  Mortality: 18 days
[7]
  ILS at 1 mg/kg: 27%
[8]
  Mortality: 16 days
[9]
  ILS at 0.75 mg/kg: 19%
[10]
  Optimal dose: 28 mg/kg
[11]
  Survivors: 0
[12]
  Survivors: 0
[13]
  ILS at 0.5 mg/kg: 61%
[14]
  ILS at 0.25 mg/kg: 58%
[15]
  Total dose: 1 mg/kg
[16]
  Total dose: 1.08 mg/kg
[17]
  Median day of death: 13
[18]
  Change in body weight: 0.8 g mouse-1
[19]
  Total dose: 0.5 mg/kg
[20]
  Change in body weight: 1.3
[21]
  Mortality: 39 days
[22]
  Mortality: 21 days
[23]
  Toxicity: 0
[24]
  Toxicity: 0
  Toxicity related death: 0
[25]
  Total dose: 1 mg/kg
[26]
  Change in body weight: 0.6 g mouse-1 and 1.1 g mouse-1
[27]
  Change in body weight: 0.3 g mouse-1
[28]
  Total dose: 1 mg/kg
[29]
  Median day of death: 14
